B1: tRNA (parent)
chain: GUUCCGUUGGCGUAAUGGUAACGCGUCUCCCUCCUAAGGAGAAGACUGCGGGUUCGAGUCCCGUACGGAACG

This sample holds only a part of the variants without activity.

Variants of B1 are the subject of the data set. Kind of data set: yeast fitness relative to wild type (ratio to wild type); higher = fitter; tRNA-Arg(CCU), competitive growth, 37 C, YPD. The essentials:
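Changes in genotype frequencies gave Darwinian fitness relative to wild type. Frequencies were read by 100-nucleotide paired-end sequencing of gene amplicons before and after pooled Saccharomyces cerevisiae strains, carrying tRNA-Arg(CCU) gene variants at the native locus, were competed in YPD at 37°C for 24 hours in six replicates. A genotype was kept only with ≥ 100 starting reads, and estimates < 0.5 were set to 0.5.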
Take GUUCCGUUGGCGUAAUGGUAACGCGUCUGCCUGCUAAGGAGCAGACUACGGGUUCGAGUCCCGUACGGAACG: the yeast fitness was 0.777.
With GUUCCGUUGGCGUAAUGGUAACGCGUCUGGCUCCUAAGGAGAAGAGUGCGGGUUCGAGUCCCGUACGGAACG the figure was 0.521; with GUUCCGUUGGCGUAAUGGUAACGCGUCUGCCUGCUAAGGAGAAGACUGCGGGUUCGACUCCGGUACGGAACG, ≤ 0.5; with GUUCCGUUGGCGUAAUGGUAACGCGUCUGGCUCGUAAGGAGAAGACUGCGGGUUCGAGUACCGUACCGAACG, ≤ 0.5.
Take GUUCCGUUGGCGUAAUGGUAACGCGUCUGCCUCUUAAGGAGAAGACUGCGGGUUCGAGUCCCAUACAGGACG: the yeast fitness is ≤ 0.5.
Turning to GUUCCGUUGGCGUAAUGGUAACGCGUCUGCCUGCUAAGGAGCAGACUGCGGGUUCGAGUCCCGUACGGAACG, the yeast fitness was 0.54.
With GUUCCGUUGGCGUAAUGGUAACGCGUCUGCCUCCUAAGGAGUAGACGGCGGGUUCGCGUCACGUACGGAACG the figure was ≤ 0.5.
With GUUCCGUUGGCGUAAUGGUAACGCGUCUGCCUCCUAAGGAGAAGCCUGCGGGUUCGAGUCCCGUACGGAGCG the figure was 0.573; with GUUCCGUUGGCGUAAUGGUAACGCGUCUGCCUCUUAACGAGAAGACUGCGGGUUAGAGUCCCGUACGGAACG, ≤ 0.5.
Consider GUUCCGUUGGCGUAAUGGUAACGCGUCUGCGUCCUACGGAGAAGACUGCGGGUUCGAGUCCCGUAAGGAACG, for which the yeast fitness worked out at 0.575.
The value for GUUCCGUUGGCGUAAUGGUAACGCGUCUGCCUCCUAAGGAGAAGCCUGCGGAUUCGAGUCCCGUACGGAACG was ≤ 0.5.
In the case of GUUCCGUUGGCGUAAUGGUAACGCGUCUGGCCCCUUAGGAGAAGACUGCGGGUUCGAGUCCCGUACGGAACG, the yeast fitness was 0.524.
With GUUCCGUUGGCGUAAUGGUAACGCGUCUGCCUUCUAAGGAGAACACUCCGGGUUAGAGUCCCGUACGGAACG the figure was ≤ 0.5.
With GUUCCGUUGGCGUAAUGGUAACGCGUCUGCCUCAUAAGCAGAAGACUGCGGGUUCGAGUCCCGUACGGAACG the figure was ≤ 0.5; with GUUCCGUUGGCGUAAUGGUAACGCGUCUGCCUCCUAAGGAGAAGAAUGCGGGUUCGAGCCCCGUACGGAACG, 0.546.
The value for GUUCCGUUGGCGUAAUGGUAACGCGUCUGCCUAAUAAGGAGAAGACUGCGGGUUCGUGUCCCGUACGGAACG was 0.54; that for GUUCCGUUGGCGUAAUGGUAACGCGUCUGCUUCCUAAGGAGACCACUGCGGGUUCGAGUCCCGUACGCAACG was ≤ 0.5.
Take GUUCCGUUGGCGUAAUGGUAACGCGUCUGCCUUCCAAAGAGAAGACUGCGGGUUCGAGUCCCGUACGGAACG: the yeast fitness is ≤ 0.5.
GUUCCGUUGGCGUAAUGGUAACGCGUCUGCAUCCUAAGGAGCAGACUGCGGGUUCGAGUCCCGUACCGAACG: the yeast fitness was determined as 0.606.
With GUUCCGUUGGCGUAAUGGUAACGCGUCUGGCUCCUAAGGAGAAGACUGAGGGUUCCAGUCUCGUACGGCACG, the yeast fitness was determined as 0.717.
The value for GUUCCGUUGGCGUAAUGGUAACGCGUCUGCCUGCUAAGGAGAUGACUGCGGGUUCGAGUCCCGUACGGAACG was ≤ 0.5; that for GUUCCGUUGGCGUAAUGGUAACGCGUCUGCCUUCUAAGGAGAAGUCUGCGGGUUCAAGCCCCGUCCGGAGCG was ≤ 0.5.
As for GUUCCGUUGGCGUAAUGGUAACGCGUCUGCUUCCUAAGGAGACCACUGCGGGUUCGAGUCCCGUUCGGAACG, the yeast fitness came to 0.517.
Consider GUUCCGUUGGCGUAAUGGUAACGCGUCUGCCUUCUAAGGAGAAGUCUGCGGGUUCGAGUCCCGUACGGAACG, for which the yeast fitness is ≤ 0.5.
On to GUUCCGUUGGCGUAAUGGUAACGCGUCUGCCUCCUAAGGAGAAGACUGCGGGUUCGUGUCCCGUACGGAACG, for which the yeast fitness was 0.72.
For the variant GUUCCGUUGGCGUAAUGGUAACGCGUCUGCCUUGUAAGGAGAAGACUGCGGGUACGAGUCCCGUACGGAACG, the yeast fitness is 0.545.
The value for GUUCCGUUGGCGUAAUGGUAACGCGUCUGCCUCCUAAGGAGAUGACUGCGGGUUCGAGUCCCGUAUGGAACG was ≤ 0.5; that for GUUCCGUUGGCGUAAUGGUAACGCGUCUGCCUUCUAAGGAGAAGACAGCGGGUUCGAAUCCCGUACGGAACG was ≤ 0.5.
The value for GUUCCGUUGGCGUAAUGGUAACGCGUCUGCGUCCUAAGGAGAAGAGUGCGGGUUUGAGUCCCGUACGGAACG was ≤ 0.5; that for GUUCCGUUGGCGUAAUGGUAACGCGUCUGCCUCCUAAGGAGAAGACUGCGGGUUCGAGUCCCGUUCGGAACG was 0.579; that for GUUCCGUUGGCGUAAUGGUAACGCGUCUGCCUCCUAAGGAGAGGACUGGGGGUUCGAGUCCCGUACGGAACG was 0.532.
As to GUUCCGUUGGCGUAAUGGUAACGCGUCUGCCUCCUAAGGAGAAGAGUCCGGGUUCGAGUCCUGUACGGAACG, the yeast fitness was ≤ 0.5.
The value for GUUCCGUUGGCGUAAUGGUAACGCGUCUGCCUCCUAAGGAGAAGGCUGCGGGUUCGAGUCCCGUACGGCCCG was ≤ 0.5; that for GUUCCGUUGGCGUAAUGGUAACGCGUCUGCCUCAUAGGGAGAAGACUGCGGGUUCGAGUACCGUACGGAACG was ≤ 0.5; that for GUUCCGUUGGCGUAAUGGUAACGCGUCUGCCUUCUAAGGAGAAGACAGCGGGUUCGAGUCUCGUACGGCACG was ≤ 0.5.
The value for GUUCCGUUGGCGUAAUGGUAACGCGUCUGCAUGCUAAGGAAAGGACUGCGGGUUCGAGUCUCGUACGGAACG was ≤ 0.5.
With GUUCCGUUGGCGUAAUGGUAACGCGUCUGCGUCCUAAGGAGAAGACUGCGGGUUCGAGACCCGUACGGGACG the figure was ≤ 0.5; with GUUCCGUUGGCGUAAUGGUAACGCGUCUGCCUCCUAAGGAGAAGACUGCGGGUUCGUGUACCGUACGGAACG, ≤ 0.5.
For the variant GUUCCGUUGGCGUAAUGGUAACGCGUCUGCCUCCUAAGGAGACGACUGCGCGUUCGCGUCCCGUACGGAACG, the yeast fitness is ≤ 0.5.
Turning to GUUCCGUUGGCGUAAUGGUAACGCGUCUGCCUCCUAAGGAGAAGACUGCGGGUUCGAGUCCCGUACGGAGCG, the yeast fitness turned out to be 0.548.
As for GUUCCGUUGGCGUAAUGGUAACGCGUCUGCCUCCUAAGGAGAAGACUGCGGGUUCGAGUCCCGUACGGACCG, the yeast fitness amounted to 0.76.
The value for GUUCCGUUGGCGUAAUGGUAACGCGUCUGCCUCCUAAGGAGAAGACUGCGGGUUCGAGUCCCGUACGGAUCG was 0.682.
In the case of GUUCCGUUGGCGUAAUGGUAACGCGUCUGCCUGCUAAGGAGAAGACUGUGGGUUCGAGUCCCGUACGGAACG, the yeast fitness is 0.536.
The value for GUUCCGUUGGCGUAAUGGUAACGCGUCUGCUUCCUAUGGAGAAGACUGCGGGUUCGAGUCCCGUACGGAACG was ≤ 0.5.
With GUUCCGUUGGCGUAAUGGUAACGCGUCUGCCUGCGAAGGAGAAAACUGCGGGUUCGAGUCCCGUACGGAACG the figure was 0.628.
With GUUCCGUUGGCGUAAUGGUAACGCGUCUGCCUCCUAAGGAGACGACUGCGGGUUCGAGUCCCGUACGGAACG, the yeast fitness is 0.661.
The value for GUUCCGUUGGCGUAAUGGUAACGCGUCUGCCUCCUAAGGAGAGGACUGCGGGUUCGAGUCCCGUACGGAACG was 0.785; that for GUUCCGUUGGCGUAAUGGUAACGCGUCUGCAUCCUAAGGAGAAGACUGCGGGUUCGAGUCCCGUACAGAACG was 0.56.
Turning to GUUCCGUUGGCGUAAUGGUAACGCGUCUGUCUCCUAAGGAGAAGAUUACGGGUUCGAGUCCCGUACGGAACG, the yeast fitness is ≤ 0.5.
Turning to GUUCCGUUGGCGUAAUGGUAACGCGUCUGCCUCCUAAGGAGAAGACUGCGGGUUCGAGUCCCGUACGGCACG, the yeast fitness turned out to be 0.628.
For GUUCCGUUGGCGUAAUGGUAACGCGUCUGCCUCCUAAGGAGAAGACUGCGGGUUCGAGUCCCGUACGGUACG, the yeast fitness came out at 0.771.
The value for GUUCCGUUGGCGUAAUGGUAACGCGUCUGCCUCCUAAGGAGAGGACAGCGGGUUCGAGUCCCGUACGGAACG was ≤ 0.5; that for GUUCCGUUGGCGUAAUGGUAACGCGUCUGCCUCCUAAGGAGAUGAUUGCGGGUUCGAGUCCCGUACGGAACG was ≤ 0.5; that for GUUCCGUUGGCGUAAUGGUAACGCGUCUGCAUCCUAAGGAGAAGACUGCGGGUUCGAGUCCCGUACGGAACG was 0.511.
The value for GUUCCGUUGGCGUAAUGGUAACGCGUCUGCGUCCUAAGGAGAAGACUGCGGGUUCGAGUCCCGUACGGAACG was 0.695.
For the variant GUUCCGUUGGCGUAAUGGUAACGCGUCUGCUUCCUAAGGAGAAGACUGCGGGUUCGAGUCCCGUACGGAACG, the yeast fitness came out at 0.68.
With GUUCCGUUGGCGUAAUGGUAACGCGUCUGCCUUCUAGGGCGAAGACUGCGGGUUCGCGUCCCGUACGGAACG the figure was ≤ 0.5.
Turning to GUUCCGUUGGCGUAAUGGUAACGCGUCUGGCUCCUAAGGAGAAGACUGCGGGUUCGAGUCCCGUACGGAACG, the yeast fitness amounted to 0.814.
The value for GUUCCGUUGGCGUAAUGGUAACGCGUCUGCCUCCUAAGGAGAAGACUGCGGGUUCGCGGCCCGUACGGAACG was ≤ 0.5; that for GUUCCGUUGGCGUAAUGGUAACGCGUCUGGCUCCUAAGGAGAAGACUGAGGGUUCGAGUCCCGUACGGAACG was 0.839; that for GUUCCGUUGGCGUAAUGGUAACGCGUCUGCCUCCUAAGGAGAAGACUGCGGGUUCGAGUCCCGUGAGGAACG was ≤ 0.5.
The value for GUUCCGUUGGCGUAAUGGUAACGCGUCUGCCUCCUAAGGAGAUGACUGCGGGUUCGAGUCCCGUACGGAUCG was 0.563.
GUUCCGUUGGCGUAAUGGUAACGCGUCUGCCUCCUAAGGAGACGACUGCGGGUUCGAGUCCCGUACCGAACG: the yeast fitness amounted to 0.654.
The value for GUUCCGUUGGCGUAAUGGUAACGCGUCUGCCUUCUAAGGAGAAGACUGCGGGUUCGAGUCCCGUCCGGAACG was 0.554.
Turning to GUUCCGUUGGCGUAAUGGUAACGCGUCUGCCUCCUAAGGAGAAGAGUGCGGGUUCGAGUCCCGUACGGAACG, the yeast fitness is 0.687.
The value for GUUCCGUUGGCGUAAUGGUAACGCGUCUGGCCCCUUAGGAGAAGACUGCGGGUUCGAGUUUCGUACGGAACG was 0.566.
For GUUCCGUUGGCGUAAUGGUAACGCGUCUGUGUCCUAAGGAGAAGACUGUCGGUUCGAGUCCCGUACGGAACG, the yeast fitness was ≤ 0.5.
As to GUUCCGUUGGCGUAAUGGUAACGCGUCUGCCUCCUAAGGAGAAGCCUGCGGGUUCGAGUCCCGUACGGAACG, the yeast fitness was 0.614.
With GUUCCGUUGGCGUAAUGGUAACGCGUCUGCCUGCUAAGGAGAAGACUGCGGCUUCGAGUCCCGUACGGAACG, the yeast fitness worked out at 0.579.
As to GUUCCGUUGGCGUAAUGGUAACGCGUCUGGCUCCUAAGGAGAAGACUGCGGGUUCGUGUCCCGUACGGAGCG, the yeast fitness is 0.503.
The value for GUUCCGUUGGCGUAAUGGUAACGCGUCUGCCUUCUAAGGAGAAGACCGCGGGUUCGAGUCCCGUACGGAACG was ≤ 0.5; that for GUUCCGUUGGCGUAAUGGUAACGCGUCUGCCUCAUAAGGAGAAGACUGCGGGUUCGAGUACCGUACGGCACG was ≤ 0.5; that for GUUCCGUUGGCGUAAUGGUAACGCGUCUGCCUCAUAAGGAGAAGACUGCGGGUUCGAGUACCGUACGGAACG was ≤ 0.5.
Turning to GUUCCGUUGGCGUAAUGGUAACGCGUCUGCCUCCUAAGGAGAUGAGUGCGGGUUCGAGUCCAGUACGGAACG, the yeast fitness was ≤ 0.5.
The value for GUUCCGUUGGCGUAAUGGUAACGCGUCUGCCUCGUAAGGAGAAGAAUGCGGGAUCGAGUCUCGUACGGAACG was 0.544.

The values above are taken from the RNAGym collection of RNA variant scans (doi:10.1126/science.aae0568).
